# Assay results taken from ChEMBL document CHEMBL4382192, “Discovery of a potent dual ALK and EGFR T790M inhibitor” (Eur J Med Chem, 2017).
# Key:
# [1] = target: Serine/threonine-protein kinase STK11 (Homo sapiens) (UniProt Q15831); assay: Binding affinity to wild-type human full length LKB1 (M1 to Q433 residues) expressed in bacterial expression system assessed as residual binding level at 1 uM by Kinomescan method relative to control
# How it was run: (§1)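 Single-point kinome-wide KINOMEscan binding panel, test compound at 1 μM, run by the provider's standard protocol.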
# [2] = target: Mitogen-activated protein kinase 8 (Homo sapiens) (UniProt P45983); assay: Binding affinity to wild-type human full length JNK1 (M1 to Q384 residues) expressed in mammalian expression system assessed as residual binding level at 1 uM by Kinomescan method relative to control; how it was run: as §1
# Mitogen-activated protein kinase 8 (Homo sapiens), sequence (P45983 whole entry, the tested form may be a part): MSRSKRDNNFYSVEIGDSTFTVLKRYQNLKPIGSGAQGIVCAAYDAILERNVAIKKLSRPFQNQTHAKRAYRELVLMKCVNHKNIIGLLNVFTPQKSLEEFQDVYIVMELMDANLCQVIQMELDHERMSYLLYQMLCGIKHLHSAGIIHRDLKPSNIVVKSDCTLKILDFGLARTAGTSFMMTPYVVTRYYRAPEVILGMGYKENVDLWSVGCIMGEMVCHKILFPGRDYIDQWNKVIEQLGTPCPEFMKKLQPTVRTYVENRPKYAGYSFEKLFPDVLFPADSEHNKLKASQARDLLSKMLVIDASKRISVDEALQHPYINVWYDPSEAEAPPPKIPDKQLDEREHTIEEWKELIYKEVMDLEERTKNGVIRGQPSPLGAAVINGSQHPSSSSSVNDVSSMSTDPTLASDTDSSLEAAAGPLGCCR
# [3] = target: Serine/threonine-protein kinase SIK3 (Homo sapiens) (UniProt Q9Y2K2); assay: Binding affinity to wild-type human partial length QSK (A90 to L395 residues) expressed in mammalian expression system assessed as residual binding level at 1 uM by Kinomescan method relative to control
# Serine/threonine-protein kinase SIK3 (Homo sapiens), sequence (Q9Y2K2 whole entry, looked up, the tested form may be a part): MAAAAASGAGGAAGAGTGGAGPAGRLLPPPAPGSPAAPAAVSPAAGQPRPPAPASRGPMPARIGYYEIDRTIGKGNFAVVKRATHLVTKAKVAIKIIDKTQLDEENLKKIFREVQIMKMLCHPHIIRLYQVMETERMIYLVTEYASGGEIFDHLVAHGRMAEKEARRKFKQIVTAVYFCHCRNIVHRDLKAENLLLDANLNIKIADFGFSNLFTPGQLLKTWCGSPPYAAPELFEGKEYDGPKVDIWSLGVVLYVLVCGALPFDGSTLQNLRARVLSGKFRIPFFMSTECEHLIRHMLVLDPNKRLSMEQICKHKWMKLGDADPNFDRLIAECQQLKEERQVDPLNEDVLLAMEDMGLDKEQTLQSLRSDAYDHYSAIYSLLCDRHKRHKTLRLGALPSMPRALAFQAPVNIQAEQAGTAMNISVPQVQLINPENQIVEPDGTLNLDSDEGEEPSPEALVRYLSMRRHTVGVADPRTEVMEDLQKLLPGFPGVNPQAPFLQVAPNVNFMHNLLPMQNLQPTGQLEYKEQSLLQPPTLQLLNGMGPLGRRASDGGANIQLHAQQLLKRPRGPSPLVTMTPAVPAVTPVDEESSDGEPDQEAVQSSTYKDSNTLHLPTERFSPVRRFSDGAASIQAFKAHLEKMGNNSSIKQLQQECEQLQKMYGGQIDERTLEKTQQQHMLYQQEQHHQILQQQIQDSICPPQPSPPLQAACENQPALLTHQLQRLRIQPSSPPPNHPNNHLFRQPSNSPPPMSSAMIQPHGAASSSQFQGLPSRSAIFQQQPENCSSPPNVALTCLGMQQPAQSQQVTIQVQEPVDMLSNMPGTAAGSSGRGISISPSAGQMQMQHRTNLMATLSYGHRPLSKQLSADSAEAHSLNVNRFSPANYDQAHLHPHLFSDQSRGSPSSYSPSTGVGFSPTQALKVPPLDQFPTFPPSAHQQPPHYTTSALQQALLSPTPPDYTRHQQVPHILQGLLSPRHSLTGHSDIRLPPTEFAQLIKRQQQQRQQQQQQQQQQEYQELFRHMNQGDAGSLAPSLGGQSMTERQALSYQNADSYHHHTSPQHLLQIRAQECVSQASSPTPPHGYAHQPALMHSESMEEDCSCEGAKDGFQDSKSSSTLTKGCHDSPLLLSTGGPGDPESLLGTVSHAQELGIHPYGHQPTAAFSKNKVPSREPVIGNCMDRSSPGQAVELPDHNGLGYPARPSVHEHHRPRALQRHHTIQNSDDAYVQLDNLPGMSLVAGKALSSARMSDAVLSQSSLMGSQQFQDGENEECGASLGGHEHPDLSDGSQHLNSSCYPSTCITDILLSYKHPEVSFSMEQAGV
# [4] = target: Ribosomal protein S6 kinase alpha-6 (Homo sapiens) (UniProt Q9UK32); assay: Binding affinity to wild-type human partial length N-terminal RSK4 kinase domain 1 (M1 to E397 residues) expressed in mammalian expression system assessed as residual binding level at 1 uM by Kinomescan method relative to control
# Ribosomal protein S6 kinase alpha-6 (Homo sapiens), sequence (Q9UK32 whole entry, the tested form may be a part): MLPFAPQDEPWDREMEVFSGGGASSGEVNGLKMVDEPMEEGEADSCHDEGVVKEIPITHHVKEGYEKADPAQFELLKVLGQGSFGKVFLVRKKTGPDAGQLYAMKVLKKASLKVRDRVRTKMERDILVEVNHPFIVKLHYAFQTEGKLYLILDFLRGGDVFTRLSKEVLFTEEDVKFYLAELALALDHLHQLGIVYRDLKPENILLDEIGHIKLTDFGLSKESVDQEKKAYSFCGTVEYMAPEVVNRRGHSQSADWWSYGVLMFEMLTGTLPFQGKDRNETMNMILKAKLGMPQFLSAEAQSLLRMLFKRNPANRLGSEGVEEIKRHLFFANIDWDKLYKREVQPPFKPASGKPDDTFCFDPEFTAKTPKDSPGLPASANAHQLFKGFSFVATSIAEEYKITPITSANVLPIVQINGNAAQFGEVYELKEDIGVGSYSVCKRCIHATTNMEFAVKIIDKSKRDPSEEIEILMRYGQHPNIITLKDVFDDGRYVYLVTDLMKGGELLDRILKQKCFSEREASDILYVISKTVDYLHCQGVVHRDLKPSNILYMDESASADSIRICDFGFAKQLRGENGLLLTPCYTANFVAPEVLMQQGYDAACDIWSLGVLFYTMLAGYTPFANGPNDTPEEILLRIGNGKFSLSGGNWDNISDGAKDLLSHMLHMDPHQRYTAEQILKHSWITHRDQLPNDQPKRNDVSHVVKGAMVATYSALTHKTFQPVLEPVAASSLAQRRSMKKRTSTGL
# [5] = target: Serine/threonine-protein kinase Nek6 (Homo sapiens) (UniProt Q9HC98); assay: Binding affinity to wild-type human full length NEK6 (M8 to T313 residues) expressed in bacterial expression system assessed as residual binding level at 1 uM by Kinomescan method relative to control; how it was run: as §1
# Serine/threonine-protein kinase Nek6 (Homo sapiens), sequence (Q9HC98 whole entry, the tested form may be a part): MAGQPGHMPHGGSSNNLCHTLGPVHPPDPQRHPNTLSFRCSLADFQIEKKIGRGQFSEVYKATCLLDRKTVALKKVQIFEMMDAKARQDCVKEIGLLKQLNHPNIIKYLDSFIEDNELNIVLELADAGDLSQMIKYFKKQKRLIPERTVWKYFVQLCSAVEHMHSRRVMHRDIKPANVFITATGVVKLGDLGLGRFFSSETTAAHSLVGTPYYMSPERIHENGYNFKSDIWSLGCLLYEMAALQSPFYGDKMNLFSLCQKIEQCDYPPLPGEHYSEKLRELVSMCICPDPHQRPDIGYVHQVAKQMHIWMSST
# [6] = target: Serine/threonine-protein kinase pim-3 (Homo sapiens) (UniProt Q86V86); assay: Binding affinity to wild-type human partial length PIM3 (G16 to A317 residues) expressed in bacterial expression system assessed as residual binding level at 1 uM by Kinomescan method relative to control
# [7] = target: Serine/threonine-protein kinase N1 (Homo sapiens) (UniProt Q16512); assay: Binding affinity to wild-type human partial length PKN1 (E598 to C948 residues) expressed in bacterial expression system assessed as residual binding level at 1 uM by Kinomescan method relative to control
# [8] = target: Myosin light chain kinase (Homo sapiens) (UniProt Q32MK0); assay: Binding affinity to wild-type human partial length MLCK (D488 to K800 residues) expressed in bacterial expression system assessed as residual binding level at 1 uM by Kinomescan method relative to control
# [9] = target: Leukocyte tyrosine kinase receptor (Homo sapiens) (UniProt P29376); assay: Binding affinity to wild-type human partial length LTK (P422 to S744 residues) expressed in bacterial expression system assessed as residual binding level at 1 uM by Kinomescan method relative to control
# [10] = target: Cyclin-dependent kinase 19 (Homo sapiens) (UniProt Q9BWU1); assay: Binding affinity to wild-type human partial length CDK11 (M1 to N360 residues) expressed in bacterial expression system assessed as residual binding level at 1 uM by Kinomescan method relative to control
# [11] = target: Serine/threonine-protein kinase 32B (Homo sapiens) (UniProt Q9NY57); assay: Binding affinity to wild-type human full length YANK2 (M1 to S414 residues) expressed in bacterial expression system assessed as residual binding level at 1 uM by Kinomescan method relative to control
# Serine/threonine-protein kinase 32B (Homo sapiens), sequence (Q9NY57 whole entry, the tested form may be a part): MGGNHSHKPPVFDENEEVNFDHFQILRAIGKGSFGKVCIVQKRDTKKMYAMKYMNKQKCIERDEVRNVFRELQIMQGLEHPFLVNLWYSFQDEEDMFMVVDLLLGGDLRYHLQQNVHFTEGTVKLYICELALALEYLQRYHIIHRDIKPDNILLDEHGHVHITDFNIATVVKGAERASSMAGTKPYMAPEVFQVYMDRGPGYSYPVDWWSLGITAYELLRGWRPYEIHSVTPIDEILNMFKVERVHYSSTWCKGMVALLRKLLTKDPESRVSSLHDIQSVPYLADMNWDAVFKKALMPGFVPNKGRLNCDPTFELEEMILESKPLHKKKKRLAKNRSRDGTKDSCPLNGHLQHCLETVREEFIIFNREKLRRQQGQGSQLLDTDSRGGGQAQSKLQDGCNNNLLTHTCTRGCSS
# [12] = target: Mitogen-activated protein kinase kinase kinase 15 (Homo sapiens) (UniProt Q6ZN16); assay: Binding affinity to wild-type human partial length MAP3K15 (T625 to L932 residues) expressed in mammalian expression system assessed as residual binding level at 1 uM by Kinomescan method relative to control
# [13] = target: NUAK family SNF1-like kinase 2 (Homo sapiens) (UniProt Q9H093); assay: Binding affinity to wild-type human partial length SNARK (P22 to A333 residues) expressed in mammalian expression system assessed as residual binding level at 1 uM by Kinomescan method relative to control
# NUAK family SNF1-like kinase 2 (Homo sapiens), sequence (Q9H093 whole entry, the tested form may be a part): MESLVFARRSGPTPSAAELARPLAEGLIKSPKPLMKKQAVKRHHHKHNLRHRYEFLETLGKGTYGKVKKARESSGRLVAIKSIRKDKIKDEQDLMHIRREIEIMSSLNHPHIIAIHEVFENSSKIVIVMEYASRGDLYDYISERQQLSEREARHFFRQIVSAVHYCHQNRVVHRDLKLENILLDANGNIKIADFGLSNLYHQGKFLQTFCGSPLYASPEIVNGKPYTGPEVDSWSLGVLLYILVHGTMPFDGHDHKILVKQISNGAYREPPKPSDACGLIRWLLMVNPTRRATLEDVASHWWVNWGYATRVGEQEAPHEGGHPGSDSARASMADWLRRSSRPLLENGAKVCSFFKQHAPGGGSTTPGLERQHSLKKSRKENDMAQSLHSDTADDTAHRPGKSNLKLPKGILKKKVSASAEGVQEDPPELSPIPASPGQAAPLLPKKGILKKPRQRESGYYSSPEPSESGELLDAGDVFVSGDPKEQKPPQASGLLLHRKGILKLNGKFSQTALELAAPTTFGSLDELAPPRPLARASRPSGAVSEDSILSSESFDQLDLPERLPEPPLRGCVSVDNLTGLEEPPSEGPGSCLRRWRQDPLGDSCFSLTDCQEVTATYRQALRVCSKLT
# [14] = target: Epithelial discoidin domain-containing receptor 1 (Homo sapiens) (UniProt Q08345); assay: Binding affinity to wild-type human partial length DDR1 (R565 to V876 residues) expressed in bacterial expression system assessed as residual binding level at 1 uM by Kinomescan method relative to control
# [15] = target: MAP/microtubule affinity-regulating kinase 4 (Homo sapiens) (UniProt Q96L34); assay: Binding affinity to wild-type human partial length MARK4 (K29 to G340 residues) expressed in bacterial expression system assessed as residual binding level at 1 uM by Kinomescan method relative to control
# [16] = target: Ribosomal protein S6 kinase alpha-4 (Homo sapiens) (UniProt O75676); assay: Binding affinity to wild-type human partial length N-terminal RPS6KA4 kinase domain 1 expressed in bacterial expression system assessed as residual binding level at 1 uM by Kinomescan method relative to control
# [17] = target: Cyclin-dependent kinase-like 3 (Homo sapiens) (UniProt Q8IVW4); assay: Binding affinity to wild-type human partial length CDKL3 (M1 to D327 residues) expressed in bacterial expression system assessed as residual binding level at 1 uM by Kinomescan method relative to control
# Cyclin-dependent kinase-like 3 (Homo sapiens), sequence (Q8IVW4 whole entry, looked up, the tested form may be a part): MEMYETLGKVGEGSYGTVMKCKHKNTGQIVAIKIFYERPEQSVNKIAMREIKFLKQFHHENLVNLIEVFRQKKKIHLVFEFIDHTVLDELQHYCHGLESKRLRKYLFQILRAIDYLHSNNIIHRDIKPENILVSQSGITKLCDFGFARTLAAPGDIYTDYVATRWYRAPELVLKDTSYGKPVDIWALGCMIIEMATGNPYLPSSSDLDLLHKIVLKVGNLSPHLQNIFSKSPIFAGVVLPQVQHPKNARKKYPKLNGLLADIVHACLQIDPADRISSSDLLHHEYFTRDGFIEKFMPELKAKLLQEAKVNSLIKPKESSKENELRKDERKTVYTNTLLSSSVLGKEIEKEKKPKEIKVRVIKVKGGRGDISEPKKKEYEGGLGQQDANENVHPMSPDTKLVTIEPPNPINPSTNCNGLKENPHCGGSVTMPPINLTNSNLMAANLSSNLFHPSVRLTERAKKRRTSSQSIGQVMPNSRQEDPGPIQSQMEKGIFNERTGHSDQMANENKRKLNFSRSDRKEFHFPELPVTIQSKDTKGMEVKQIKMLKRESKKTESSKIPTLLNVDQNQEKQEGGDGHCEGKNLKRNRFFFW
# [18] = target: Myosin light chain kinase, smooth muscle (Homo sapiens) (UniProt Q15746); assay: Binding affinity to wild-type human full length MYLK (M854 to E1845 residues) expressed in mammalian expression system assessed as residual binding level at 1 uM by Kinomescan method relative to control; how it was run: as §1
# [19] = system: Phosphatidylinositol 4,5-bisphosphate 3-kinase catalytic subunit alpha isoform (Homo sapiens), P42336 [I800L]; assay: Binding affinity to human partial length PIK3CA I800L mutant (R108 to N1068 residues) expressed in mammalian expression system assessed as residual binding level at 1 uM by Kinomescan method relative to control
# [20] = target: Eukaryotic translation initiation factor 2-alpha kinase 1 (Homo sapiens) (UniProt Q9BQI3); assay: Binding affinity to wild-type human partial length EIF2AK1 (Q147 to E603 residues) expressed in mammalian expression system assessed as residual binding level at 1 uM by Kinomescan method relative to control
# [21] = target: Dual specificity mitogen-activated protein kinase kinase 5 (Homo sapiens) (UniProt Q13163); assay: Binding affinity to wild-type human partial length MEK5 (L98 to P448 residues) expressed in mammalian expression system assessed as residual binding level at 1 uM by Kinomescan method relative to control
# Dual specificity mitogen-activated protein kinase kinase 5 (Homo sapiens), sequence (Q13163 whole entry, the tested form may be a part): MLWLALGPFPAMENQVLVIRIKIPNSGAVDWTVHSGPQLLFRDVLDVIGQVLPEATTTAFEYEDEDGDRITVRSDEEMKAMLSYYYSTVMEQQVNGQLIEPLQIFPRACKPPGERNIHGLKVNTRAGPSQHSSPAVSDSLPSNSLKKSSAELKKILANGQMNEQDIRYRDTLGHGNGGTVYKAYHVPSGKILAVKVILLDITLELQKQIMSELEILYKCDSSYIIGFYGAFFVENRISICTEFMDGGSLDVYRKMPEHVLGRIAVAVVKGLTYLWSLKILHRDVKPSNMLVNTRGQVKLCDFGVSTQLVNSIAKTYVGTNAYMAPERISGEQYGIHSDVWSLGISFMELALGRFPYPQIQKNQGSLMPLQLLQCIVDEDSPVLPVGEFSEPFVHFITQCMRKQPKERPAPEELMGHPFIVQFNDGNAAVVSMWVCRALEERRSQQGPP
# [22] = target: Serine/threonine-protein kinase BRSK2 (Homo sapiens) (UniProt Q8IWQ3); assay: Binding affinity to wild-type human full length BRSK2 (M1 to L674 residues) expressed in bacterial expression system assessed as residual binding level at 1 uM by Kinomescan method relative to control
# [23] = target: NT-3 growth factor receptor (Homo sapiens) (UniProt Q16288); assay: Binding affinity to wild-type human partial length TRKC (Q531 to G825 residues) expressed in mammalian expression system assessed as residual binding level at 1 uM by Kinomescan method relative to control
# [24] = target: Mitogen-activated protein kinase kinase kinase 19 (Homo sapiens) (UniProt Q56UN5); assay: Binding affinity to wild-type human partial length YSK4 (T1019 to H1328 residues) expressed in mammalian expression system assessed as residual binding level at 1 uM by Kinomescan method relative to control
smiles,measurement,setting,value
C=CC(=O)Nc1cc(Nc2ncc(Cl)c(Nc3ccccc3S(=O)(=O)C(C)C)n2)c(OC)cc1N(C)CCN(C)C,Activity,[1],88%
same,Activity,[2],59%
same,Activity,[3],61%
same,Activity,[4],15%
same,Activity,[5],80%
same,Activity,[6],96%
same,Activity,[7],41%
same,Activity,[8],100%
same,Activity,[9],0%
same,Activity,[10],86%
same,Activity,[11],2.4%
same,Activity,[12],45%
same,Activity,[13],1.2%
same,Activity,[14],16%
same,Activity,[15],6%
same,Activity,[16],99%
same,Activity,[17],66%
same,Activity,[18],1.3%
same,Activity,[19],81%
same,Activity,[20],72%
same,Activity,[21],28%
same,Activity,[22],49%
same,Activity,[23],85%
same,Activity,[24],14%
